We go through 17 compounds from ChEMBL document CHEMBL1132645, “Novel arylpyrazino[2,3-c][1,2,6]thiadiazine 2,2-dioxides as inhibitors of platelet aggregation. 1. Synthesis and pharmacological evaluation” (1999).

Each structure is given as a SMILES string.

Format in all cases: functional
Test [1] is filed under the species Oryctolagus cuniculus. The test can be described thus: Compound was screened for its platelet aggregation induced by adenosine diphosphate in vitro in rabbit. Also noted: concentration or dose not given beside the values. In outline:
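Rabbit citrated PRP (male New Zealand white, 2.5–3.5 kg, cardiac puncture), adjusted to 5 × 10⁵ platelets/μL with PPP. Compound in DMSO preincubated 10 min at 37 °C, then ADP 1–2 μM added. Born aggregometry read at 5 min. Single fixed concentration; result is percent inhibition of maximal amplitude against paired vehicle controls.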

The species named for test [2] is Oryctolagus cuniculus. Description: Compound was screened for its platelet aggregation induced by arachidonic acid in vitro in rabbit. In outline: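 Rabbit citrated PRP, 5 × 10⁵ platelets/μL, compound preincubated in DMSO 10 min at 37 °C, then arachidonic acid 1 mM. Born aggregometry at 5 min, triplicate for each concentration. Value is EC100, the lowest concentration giving complete inhibition, read from concentration–response data.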

In test [3] the test system is Rattus norvegicus. The test can be described thus: In vivo inhibitory activity after 120 min of 100 mg/kg oral administration induced by collagen in rats. The conditions noted are these: 2 h. Summed up:
(§1)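 Male Wistar rats, 200–250 g, fasted overnight, were dosed by oral gavage with compound suspended in 0.25% carboxymethylcellulose in 10% Tween 80 (10 mL/kg). Blood was drawn by cardiac puncture under ether at 30 or 120 min and anticoagulated with heparin 1 U/mL final. PRP was diluted to (4–5) × 10⁵ cells/μL. Agonists: AA 0.4 mM, collagen 1–2 μg/mL, I-BOP 225–250 nM. Percent inhibition read at 5 min; 3–5 determinations, mean ± SEM.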

The subject of test [4] is Rattus norvegicus. The test can be described thus: In vivo inhibitory activity after 120 min of 100 mg/kg oral administration induced by arachidonic acid in rats. The conditions noted are these: 2 h. In outline: as §1
The test system of test [5] is Rattus norvegicus. The test can be described thus: In vivo inhibitory activity after 30 min of 100 mg/kg oral administration induced by I-BOP in rats. As to conditions: 0.5 h. Summed up: as §1
Test [6] relates to Rattus norvegicus. The test can be described thus: In vivo inhibitory activity after 30 min of 100 mg/kg oral administration induced by collagen in rats. The conditions noted are these: 0.5 h. Summed up: as §1
The test system of test [7] is Rattus norvegicus. The test can be described thus: In vivo inhibitory activity after 120 min of 100 mg/kg oral administration induced by I-BOP in rats. As to conditions: 2 h. Summed up:
as §1

The subject of test [8] is Rattus norvegicus. Description: In vivo inhibitory activity after 30 min of 100 mg/kg oral administration induced by arachidonic acid in rats. As to conditions: 0.5 h. Summed up: as §1
The test system of test [9] is Rattus norvegicus. Description: In vivo inhibitory activity after 120 min of 25 mg/kg oral administration induced by arachidonic acid in rats. As to conditions: 2 h.
Test [10] concerns Rattus norvegicus. Description: In vivo inhibitory activity after 120 min of 25 mg/kg oral administration induced by I-BOP in rats. The conditions noted are these: 2 h.
Test [11] relates to Rattus norvegicus. The test can be described thus: In vivo inhibitory activity after 120 min of 25 mg/kg oral administration induced by collagen in rats. As to conditions: 2 h.
The species named for a further test is Homo sapiens. The test can be described thus: Compound was screened for its platelet aggregation induced by collagen in vitro in human platelets at conc 1 mM. Summed up:
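Human citrated PRP (blood from consenting volunteers, 3.8% trisodium citrate 9:1; PRP 250g 10 min, PPP 2000g 20 min, room temperature), adjusted to 3 × 10⁵ platelets/μL with PPP. Compounds in DMSO preincubated 10 min at 37 °C. Agonists: AA 1 mM, collagen 1–2 μg/mL, U46619 1.4 μM, I-BOP 225–250 nM. Born turbidimetric aggregometry read 5 min after agonist; inhibition of maximal amplitude versus paired vehicle; 3–4 determinations, mean ± SEM.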

As to `NC(=O)CN1c2nc(-c3ccccc3)c(-c3ccccc3)nc2C(N)=NS1(=O)=O`, the Inhibitory response in the test filed under Oryctolagus cuniculus [1] is reported as 47%. In the test filed under Oryctolagus cuniculus [2], this compound gave an EC100 of 0.003 mg/mL.
For the compound `CN1c2nc(-c3ccccn3)c(-c3ccccn3)nc2C(N)=NS1(=O)=O`, in the test listed under Oryctolagus cuniculus [1], the Inhibitory response was 43%. In addition, the EC100 in the test filed under Oryctolagus cuniculus [2] amounted to 0.003 mg/mL.
Take `CN1c2ncc(-c3ccccc3)nc2C(N)=NS1(=O)=O`: the Inhibitory response in the test listed under Oryctolagus cuniculus [1] came to 43%. In the test listed under Oryctolagus cuniculus [2], this compound showed an EC100 of 0.0003 mg/mL.
Taken in the same sequence, the figures for `CN1c2nc(-c3ccco3)c(-c3ccco3)nc2C(N)=NS1(=O)=O` were 63% and 0.001 mg/mL.
In the case of `CCN1c2nc(C)c(-c3ccccc3)nc2C(N)=NS1(=O)=O`, the inhibition in vivo (commonly the percentage by which the read-out fell short of the control) at 100 mg/kg in the test with Rattus norvegicus [3] came out at 47.2%; in the test with Rattus norvegicus [4], 48.8%; in the test on Rattus norvegicus [5], 59.6%; with Rattus norvegicus [6], 93.5%; in the test on Rattus norvegicus [7], 50.3%; in the test on Rattus norvegicus [8], 20%. The compound also showed an Inhibitory response in the test filed under Oryctolagus cuniculus [1] of 47%. The EC100 in the test listed under Oryctolagus cuniculus [2] was 0.001 mg/mL.
With `O=C(O)CCn1c2c(c3ccccc31)CC(NS(=O)(=O)c1ccc(F)cc1)CC2` (stereo not given), the inhibition in vivo at 25 mg/kg in the test with Rattus norvegicus [9] was 74.2%; with Rattus norvegicus [10], 72.5%; in the test on Rattus norvegicus [11], 95.3%.
With `CCOC(=O)CN1c2nc(-c3ccccc3)c(-c3ccccc3)nc2C(N)=NS1(=O)=O`, the Inhibitory response in the test listed under Oryctolagus cuniculus [1] stood at 30%. In the test listed under Oryctolagus cuniculus [2], this compound yielded an EC100 of 0.0001 mg/mL.
Take `CCN1c2nc(-c3ccccc3)c(Cl)nc2C(N)=NS1(=O)=O`: the Inhibitory response in the test filed under Oryctolagus cuniculus [1] stood at 23%. Also, the EC100 in the test listed under Oryctolagus cuniculus [2] was determined as 0.01 mg/mL.
Taken in the same sequence, the figures for `CC(C)(C)OC(=O)CN1c2nc(-c3ccccc3)c(-c3ccccc3)nc2C(N)=NS1(=O)=O` were 32% and 0.001 mg/mL.
As for `CCN1c2nc(-c3ccccc3)c(-c3ccccc3)nc2C(N)=NS1(=O)=O`, the inhibition in vivo at 100 mg/kg in the test on Rattus norvegicus [3] came out at 26.3%; in the test on Rattus norvegicus [4] it was 1%; in the test on Rattus norvegicus [5], 100%; in the test on Rattus norvegicus [6], 82.6%; in the test on Rattus norvegicus [7], 30%; with Rattus norvegicus [8], 6.5%. This compound yielded an Inhibitory response in the test listed under Oryctolagus cuniculus [1] of 46%. The compound also yielded an EC100 in the test filed under Oryctolagus cuniculus [2] of 0.0003 mg/mL.
On to `NC1=NS(=O)(=O)N(Cc2ccccc2)c2nc(-c3ccccc3)c(-c3ccccc3)nc21`, for which, in the test filed under Oryctolagus cuniculus [1], the Inhibitory response came to 30%. Also, the EC100 in the test filed under Oryctolagus cuniculus [2] came out at 0.003 mg/mL.
As for `CCOC(=O)CN1c2nc(-c3ccccc3)c(Br)nc2C(N)=NS1(=O)=O`, in the test filed under Oryctolagus cuniculus [1], the Inhibitory response came out at 36%. The compound also showed an EC100 in the test listed under Oryctolagus cuniculus [2] of 0.01 mg/mL.
In turn, `CCN1c2nc(-c3cccs3)c(-c3cccs3)nc2C(N)=NS1(=O)=O` had an Inhibitory response in the test listed under Oryctolagus cuniculus [1] of 43%. Further, the EC100 in the test filed under Oryctolagus cuniculus [2] was found to be 0.003 mg/mL.
Consider `CCN1c2nc(-c3ccccc3)c(C)nc2C(N)=NS1(=O)=O`, for which, in the test filed under Oryctolagus cuniculus [1], the Inhibitory response is 59%. The same compound displayed an EC100 in the test listed under Oryctolagus cuniculus [2] of 0.001 mg/mL.
In turn, `Nc1ncnc2c1ncn2[C@@H]1O[C@H](CO)[C@@H](O)[C@H]1O` [ADENOSINE] showed an Inhibitory response in the test listed under Oryctolagus cuniculus [1] of 64%.
Turning to `CC(=O)Oc1ccccc1C(=O)O` [ASPIRIN], the inhibition in vivo at 100 mg/kg with Rattus norvegicus [3] stood at 84.6%; in the test with Rattus norvegicus [4], 93.8%; in the test with Rattus norvegicus [7], 0.9%. In addition, the EC100 in the test filed under Oryctolagus cuniculus [2] stood at 0.0025 mg/mL. Also, testing at 1000 µM in the test filed under Homo sapiens gave an inhibition of 94%.
As for `Clc1ccccc1CN1CCc2sccc2C1` [TICLOPIDINE], the inhibition in vivo at 100 mg/kg with Rattus norvegicus [3] came out at 98.7%; in the test on Rattus norvegicus [4], 0.9%; in the test with Rattus norvegicus [7], 57.1%.
